Laboratory results: ChEMBL document CHEMBL4014285, “Novel, highly potent systemic glucokinase activators for the treatment of Type 2 Diabetes Mellitus” (Bioorg Med Chem Lett, 2017)
≈ marks a conversion by molar mass, not a printed value. Calls of active or inactive are those of the source. No cut-off for these calls is given here.

Key:
[1] = target: T1, Hexokinase-4 (Homo sapiens) (UniProt P35557); test: Activation of recombinant human glucokinase assessed as conversion of D-glucose to D-glucose-6-phosphate in presence of 10 mM glucose by G6PDH coupled spectrophotometric assay relative to control
T1 sequence (whole entry): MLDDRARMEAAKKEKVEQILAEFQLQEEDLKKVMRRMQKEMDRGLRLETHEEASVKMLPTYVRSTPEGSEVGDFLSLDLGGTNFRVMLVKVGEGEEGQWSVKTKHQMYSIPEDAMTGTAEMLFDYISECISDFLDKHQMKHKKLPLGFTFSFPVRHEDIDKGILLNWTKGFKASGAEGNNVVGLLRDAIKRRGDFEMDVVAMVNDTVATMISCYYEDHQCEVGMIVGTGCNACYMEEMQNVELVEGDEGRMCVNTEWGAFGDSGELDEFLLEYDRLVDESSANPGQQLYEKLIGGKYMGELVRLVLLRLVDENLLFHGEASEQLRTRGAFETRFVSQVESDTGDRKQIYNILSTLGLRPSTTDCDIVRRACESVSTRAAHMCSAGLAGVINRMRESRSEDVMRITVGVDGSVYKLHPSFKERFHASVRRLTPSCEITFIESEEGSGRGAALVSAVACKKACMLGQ
Procedure, shortened: (§1)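 Recombinant human GK; ATP-dependent D-glucose-6-phosphate formation from D-glucose at 2.5 or 10 mM, read by continuous glucose-6-phosphate dehydrogenase coupled spectrophotometry. Activators titrated at 1% DMSO final, DMSO as control. EC50 = concentration giving half of maximal increase in product formation; maximum activity expressed as percent velocity increase vs DMSO at saturating activator. Single titration.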

[2] = target: T2, Hexokinase-4 (Homo sapiens, UniProt P35557); test: Activation of recombinant human glucokinase assessed as conversion of D-glucose to D-glucose-6-phosphate in presence of 10 mM glucose by G6PDH coupled spectrophotometric assay; procedure, shortened: as §1
T2 sequence (P35557 whole entry): T1 sequence (whole entry)

[3] = target: T3, Hexokinase-4 (Rattus norvegicus, UniProt P17712); test: Activation of glucokinase in primary rat hepatocytes assessed as increase in D-2-deoxyglucose-6-phosphate level in presence of D-2-deoxyglucose by HILIC LC-MS method; format: cell-based
T3 sequence (P17712 whole entry): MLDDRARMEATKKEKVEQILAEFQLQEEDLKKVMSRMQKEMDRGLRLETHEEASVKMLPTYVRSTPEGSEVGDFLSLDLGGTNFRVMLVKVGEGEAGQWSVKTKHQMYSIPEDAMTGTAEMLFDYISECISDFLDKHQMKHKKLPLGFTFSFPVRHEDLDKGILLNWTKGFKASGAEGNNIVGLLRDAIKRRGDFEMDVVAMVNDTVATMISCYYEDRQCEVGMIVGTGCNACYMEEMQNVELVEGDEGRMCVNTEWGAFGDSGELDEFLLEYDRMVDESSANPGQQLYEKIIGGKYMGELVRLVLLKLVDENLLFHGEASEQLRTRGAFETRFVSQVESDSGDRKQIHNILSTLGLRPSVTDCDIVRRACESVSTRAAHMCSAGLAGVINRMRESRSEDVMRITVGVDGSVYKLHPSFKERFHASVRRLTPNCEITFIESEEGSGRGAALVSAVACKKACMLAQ
Procedure, shortened: (§2)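 GKACA cell assay in rat INS-1 Clone-13 insulinoma cells or freshly isolated primary rat hepatocytes; intracellular D-2-deoxyglucose-6-phosphate formed from exogenous D-2-deoxyglucose quantified by HILIC LC-MS; EC50 from a single titration.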

[4] = target: T1, Hexokinase-4 (Homo sapiens); test: Activation of recombinant human glucokinase assessed as conversion of D-glucose to D-glucose-6-phosphate in presence of 2.5 mM glucose by G6PDH coupled spectrophotometric assay relative to control; procedure, shortened: as §1
[5] = target: T2, Hexokinase-4; test: Activation of recombinant human glucokinase assessed as conversion of D-glucose to D-glucose-6-phosphate in presence of 2.5 mM glucose by G6PDH coupled spectrophotometric assay; procedure, shortened: as §1
[6] = target: T3, Hexokinase-4; test: Activation of glucokinase in rat INS-1 cells assessed as increase in D-2-deoxyglucose-6-phosphate level in presence of D-2-deoxyglucose by HILIC LC-MS method; format: cell-based; procedure, shortened: as §2
[7] = Solubility of the compound at pH 2; format: physicochemical; settings: buffer
[8] = Solubility of the compound at pH 7; format: physicochemical; settings: buffer
[9] = Unbound fraction in C57BL/6 mouse plasma; format: ADME, cell-free
Procedure, shortened: (§3)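 Unbound fraction determined in 100% human or C57BL/6 mouse plasma.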

[10] = Mean residence time in rat; format: ADME; settings: in vivo
[11] = Clearance in rat; format: ADME; settings: in vivo
[12] = Half life in rat; format: ADME; settings: in vivo
[13] = Stability of compound in human liver microsomes assessed as compound remaining at 1 uM measured after 30 mins; format: ADME, microsome; settings: read-out: Stability
Procedure, shortened: (§4)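 Human or rat liver microsome preparations incubated with compound; percent parent remaining after 30 min.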

[14] = Oral bioavailability in rat; format: ADME, organism-based; settings: in vivo
[15] = Apparent permeability in MDCK cells; format: ADME, cell-based, Canis lupus familiaris; settings: dog
[16] = Unbound fraction in human plasma; format: ADME, cell-free; procedure, shortened: as §3
[17] = Stability of compound in rat liver microsomes assessed as compound remaining at 1 uM measured after 30 mins; format: ADME, microsome; settings: read-out: Stability; procedure, shortened: as §4
[18] = species: Rattus norvegicus; test: Dose normalized Cmax in rat; format: ADME; settings: in vivo
[19] = Total drug level in HFD-fed C57BL/6 mouse plasma at 0.01 mg/kg, po measured at 4 hrs post dose; format: ADME, organism-based
Procedure, shortened: (§5)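 3-week high fat diet-fed C57BL/6 mice given 0.01, 0.03 or 0.10 mg/kg orally; total (bound plus unbound) drug concentration in plasma sampled 4 h after dosing.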

[20] = Total drug level in HFD-fed C57BL/6 mouse plasma at 0.03 mg/kg, po measured at 4 hrs post dose; format: ADME, organism-based; procedure, shortened: as §5
[21] = Apparent permeability in pig LLC-PK1 cells; format: ADME, cell-based, Sus scrofa
[22] = Total drug level in HFD-fed C57BL/6 mouse plasma at 0.10 mg/kg, po measured at 4 hrs post dose; format: ADME, organism-based; settings: 0.1 mg/kg; procedure, shortened: as §5
[23] = species: Rattus norvegicus; test: Dose normalized AUC in rat; format: ADME; settings: in vivo
[24] = Volume of distribution at steady state in rat; format: ADME; settings: in vivo, read-out: Vdss
[25] = tested on: Plasma; test: Total drug level in po dosed HFD-fed C57BL/6 mouse plasma measured at 4 hrs post dose; format: ADME, organism-based; settings: in vivo; procedure, shortened: as §5
[26] = tested on: Mus musculus; test: Antidiabetic activity in HFD-fed C57BL/6 mouse assessed as decrease in blood glucose level at 0.03 mg/kg, po measured after 30 mins; format: functional, organism-based
Procedure, shortened: (§6)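 C57BL/6 mice fed high fat diet for 3 weeks, baseline blood glucose ~200 mg/dl, dosed orally at 0.01, 0.03 and 0.1 mg/kg. Blood glucose followed from 30 min through 4 h post dose, with blood glucose AUC over the period; plasma insulin also measured.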

[27] = tested on: Mus musculus; test: Antidiabetic activity in HFD-fed C57BL/6 mouse assessed as reduction in blood glucose AUC at 0.03 to 0.1 mg/kg, po measured at 4 hrs post dose; format: functional, organism-based; procedure, shortened: as §6
[28] = tested on: Mus musculus; test: Antidiabetic activity in HFD-fed C57BL/6 mouse assessed as increase in plasma insulin level at 0.03 to 0.1 mg/kg, po; format: functional, organism-based; procedure, shortened: as §6

SMILES	%max [1] [%]	EC50 [2] [nM]	EC50 [3] [nM]	%max [4] [%]	EC50 [5] [nM]	EC50 [6] [nM]	also measured
CCOC(=O)c1ccc(Oc2cc3cc(-c4ccc(C(F)(F)F)cn4)[nH]c3cc2C2CCC(=O)N2C)cc1 (stereo not drawn)	123	9.2	232	452	4.8	22	–
CCS(=O)(=O)c1ccc(Oc2cc3cc(-c4ccc(C(F)(F)F)cn4)[nH]c3cc2C2CCC(=O)N2C)cc1 (stereo not drawn)	158	1.4	174	602	2	1.7	–
CN1C(=O)CCC1c1cc2[nH]c(-c3ccc(C(F)(F)F)cn3)cc2cc1Oc1ccc(C(=O)O)cc1 (stereo not drawn)	179	9.6	728	683	24	2110	solubility [7]: 5 µM (≈ 2.48 µg/mL); solubility [8]: 113 µM (≈ 56 µg/mL)
COC(=O)c1ccc(-c2cc3cc(Oc4ccc(S(C)(=O)=O)nc4)c(C4CCC(=O)N4C)cc3[nH]2)nc1 (racemic)	184	3.4	20	739	8.2	7.8	–
Cc1cnc(-c2cc3cc(Oc4ccc(S(C)(=O)=O)nc4)c(C4CCC(=O)N4C)cc3[nH]2)s1 (single isomer, unassigned) [listing 1 of 2 here]	–	3.8	16	–	4.5	21	–
Cc1cnc(-c2cc3cc(Oc4ccc(S(C)(=O)=O)nc4)c(C4CCC(=O)N4C)cc3[nH]2)s1 (single isomer, unassigned) [listing 2 of 2 here]	168	–	–	620	–	–	–
CN1C(=O)CCC1c1cc2[nH]c(-c3ccc(C(F)(F)F)cn3)cc2cc1Oc1ccc(S(C)(=O)=O)nc1 (single isomer, unassigned; ent-2) [listing 1 of 2 here]	–	31	199	–	86	375	–
CN1C(=O)CCC1c1cc2[nH]c(-c3ccc(C(F)(F)F)cn3)cc2cc1Oc1ccc(S(C)(=O)=O)nc1 (single isomer, unassigned; ent-2) [listing 2 of 2 here]	141	–	–	583	–	–	–
Cc1cnc(-c2cc3cc(Oc4ccc(S(C)(=O)=O)nc4)c(C4CCC(=O)N4C)cc3[nH]2)s1 (stereo in doubt; 2-en) [listing 1 of 2 here]	–	1	77	–	5.5	37	–
Cc1cnc(-c2cc3cc(Oc4ccc(S(C)(=O)=O)nc4)c(C4CCC(=O)N4C)cc3[nH]2)s1 (stereo in doubt; 2-en) [listing 2 of 2 here]	132	–	–	482	–	–	–

Now from value to compound, other results behind:

%max [1] [%]	EC50 [2] [nM]	EC50 [3] [nM]	%max [4] [%]	EC50 [5] [nM]	EC50 [6] [nM]	SMILES	also measured
–	2.4	7.5	–	3.7	0.9	CN1C(=O)CCC1c1cc2[nH]c(-c3ccccn3)cc2cc1Oc1ccc(S(C)(=O)=O)nc1 (single isomer, unassigned; ent-1) [listing 1 of 2 here]	fraction unbound [9]: 0.072; MRT [10]: 2.85 h; clearance [11]: 18 mL/min/kg; solubility [7]: 194 µM (≈ 89.7 µg/mL); half-life [12]: 2.8 h; remaining at 0.5 h, 1 µM [13]: 75%; bioavailability [14]: 30%; Papp [15]: 40 ×10⁻⁶ cm/s; fraction unbound [16]: 0.087; solubility [8]: 142 µM (≈ 65.7 µg/mL); remaining at 0.5 h, 1 µM [17]: 79%; Cmax/dose [18]: 0.235 µM·kg/mg; concentration at 4 h [19]: 3.8 nM; concentration at 4 h [20]: 12 nM; Papp [21]: 40 ×10⁻⁶ cm/s; concentration at 4 h [22]: 18 nM; AUC/dose [23]: 0.59 µM·kg·h/mg; Vd [24]: 3.05 L/kg; Drug uptake [25]: Dose-dependent effect
193	–	–	784	–	–	CN1C(=O)CCC1c1cc2[nH]c(-c3ccccn3)cc2cc1Oc1ccc(S(C)(=O)=O)nc1 (single isomer, unassigned; ent-1) [listing 2 of 2 here]	Activity [26]: Active; Activity [27]: Active; Activity [28]: Active
–	0.8	93	–	4.2	33	CN1C(=O)CCC1c1cc2[nH]c(-c3ccccn3)cc2cc1Oc1ccc(S(C)(=O)=O)nc1 (stereo in doubt; 1-en) [listing 1 of 2 here]	–
158	–	–	628	–	–	CN1C(=O)CCC1c1cc2[nH]c(-c3ccccn3)cc2cc1Oc1ccc(S(C)(=O)=O)nc1 (stereo in doubt; 1-en) [listing 2 of 2 here]	–
–	4.2	23	–	4.5	7.2	CN1C(=O)CCC1c1cc2[nH]c(-c3cnccn3)cc2cc1Oc1ccc(S(C)(=O)=O)nc1 (stereo in doubt; 3) [listing 1 of 2 here]	–
188	–	–	713	–	–	CN1C(=O)CCC1c1cc2[nH]c(-c3cnccn3)cc2cc1Oc1ccc(S(C)(=O)=O)nc1 (stereo in doubt; 3) [listing 2 of 2 here]	–
–	18	1510	–	48	247	CN1C(=O)CCC1c1cc2[nH]c(-c3cnccn3)cc2cc1Oc1ccc(S(C)(=O)=O)nc1 (stereo in doubt; 3-en) [listing 1 of 2 here]	–
155	–	–	577	–	–	CN1C(=O)CCC1c1cc2[nH]c(-c3cnccn3)cc2cc1Oc1ccc(S(C)(=O)=O)nc1 (stereo in doubt; 3-en) [listing 2 of 2 here]	–
–	2.1	5.2	–	4.8	3.9	CN1C(=O)CCC1c1cc2[nH]c(-c3ccc(C(C)(C)O)cn3)cc2cc1Oc1ccc(S(C)(=O)=O)nc1 (stereo in doubt; 4) [listing 1 of 2 here]	–
173	–	–	739	–	–	CN1C(=O)CCC1c1cc2[nH]c(-c3ccc(C(C)(C)O)cn3)cc2cc1Oc1ccc(S(C)(=O)=O)nc1 (stereo in doubt; 4) [listing 2 of 2 here]	–
–	9.8	34	–	31	38	CN1C(=O)CCC1c1cc2[nH]c(-c3ccc(C(C)(C)O)cn3)cc2cc1Oc1ccc(S(C)(=O)=O)nc1 (stereo in doubt; 4-en) [listing 1 of 2 here]	–
132	–	–	581	–	–	CN1C(=O)CCC1c1cc2[nH]c(-c3ccc(C(C)(C)O)cn3)cc2cc1Oc1ccc(S(C)(=O)=O)nc1 (stereo in doubt; 4-en) [listing 2 of 2 here]	–
–	< 0.85	2.7	–	2.4	2.5	CN1C(=O)CCC1c1cc2[nH]c(-c3ccc(C(F)(F)F)cn3)cc2cc1Oc1ccc(S(C)(=O)=O)nc1 (stereo in doubt; 5) [listing 1 of 2 here]	–
174	–	–	764	–	–	CN1C(=O)CCC1c1cc2[nH]c(-c3ccc(C(F)(F)F)cn3)cc2cc1Oc1ccc(S(C)(=O)=O)nc1 (stereo in doubt; 5) [listing 2 of 2 here]	–
